The values that follow come from ChEMBL document CHEMBL1153325, “Morpholine containing CB2 selective agonists” (Bioorg Med Chem Lett, 2009).

Active and inactive are the calls of the source. The rule behind the calls is not given here.

The EC50 is the concentration at which the effect is half-maximal. For orientation: Ki means the equilibrium dissociation constant of an inhibitor or competing ligand from its target.

Assay [1] deals with T1, Cannabinoid receptor 2 (Homo sapiens, UniProt P34972). As to the kind of experiment: Agonist activity at human CB2 receptor expressed in CHO cells assessed as inhibition of forskolin-induced cAMP release relative to CP-55940. Format: functional, cell-based. The method in brief: (§1)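 CHO cells stably expressing human CB2, 5000 cells/well, incubated overnight at 37 °C. Compounds added in stimulation buffer with 1 mM IBMX, 0.25% BSA and forskolin, 30 min at 37 °C. cAMP read after lysis with a commercial kit. 100% is set by forskolin-stimulated cAMP versus the level under 200 nM CP-55940. Efficacy is relative to CP-55940, which is run twice per plate. EC50 from a four-parameter logistic fit. Each compound tested in triplicate, at least three times; mean reported.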

In assay [2] the target is T1, Cannabinoid receptor 2. Description: Agonist activity at human CB2 receptor expressed in CHO cells assessed as inhibition of forskolin-induced cAMP release. Format: functional, cell-based. The method in brief:
as §1

The species entered for a further assay is Homo sapiens. As to the kind of experiment: Selectivity ratio of EC50 for human CB1 receptor to EC50 for human CB2 receptor. The gist of the method: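 Inhibition is normalised to 200 nM CP-55940. EC50 from a four-parameter logistic fit. Each compound tested in triplicate, at least three times.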
Assay [3] has as its target T1, Cannabinoid receptor 2. As to the kind of experiment: Displacement of [3H]CP-55940 form human CB2 receptor transfected in HEK cells at 50 nM. Type of assay: cell-based. Conditions: HEK293. In general terms: Displacement assays read how much labelled ligand stays bound in the presence of the test substance.
The target in assay [4] is T1, Cannabinoid receptor 2. As to the kind of experiment: Inverse agonist activity at human CB2 receptor expressed in CHO cells assessed as change in forskolin-induced cAMP release. Format: functional, cell-based. Conditions: filed as inverse agonist. The method in brief: as §1
Assay [5] deals with T1, Cannabinoid receptor 2. As to the kind of experiment: Displacement of [3H]CP-55940 form human CB2 receptor transfected in HEK cells. Format: cell-based, HEK293. The gist of the method: (§2)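 Compounds tested at 1×10^-5 to 1×10^-10 M. Competition with [³H]-CP55940 or [³H]-Win55212 at 4 nM final. IC50 is 50% inhibition of specific binding, from a four-parameter logistic fit.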

Assay [6] deals with Mus musculus. As to the kind of experiment: Antiinflammatory activity in BALB/c mouse assessed as inhibition of zymosan-induced paw edema at 30 mg/kg, po administered 60 mins before zymosan challenge measured after 3 hrs relative to control. Type of assay: functional. Also noted: scale not given: the % may be the effect or the level left. The method in brief: (§3)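 Male Balb/c mice, 6–10 weeks old. Compound given orally in 95% PEG400/5% Tween 80 about 60 min before 0.5% zymosan in 0.9% saline, injected dorsal metatarsally into each hind paw. Paw volume measured by water plethysmometry before challenge and 3 h after. Inhibition of swelling is relative to vehicle-dosed mice, six per group.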

Assay [7] concerns the target T1, Cannabinoid receptor 2. As to the kind of experiment: Displacement of [3H]Win55212 form human CB2 receptor transfected in HEK cells. Type of assay: cell-based, HEK293. The gist of the method:
as §2

Assay [8] concerns Mus musculus. Description: Antiinflammatory activity in BALB/c mouse assessed as inhibition of zymosan-induced paw edema at 100 mg/kg, po administered 60 mins before zymosan challenge measured after 3 hrs relative to control. Also noted: scale not given: the % may be the effect or the level left. Format: functional. The gist of the method:
as §3

T1 sequence (P34972 whole entry): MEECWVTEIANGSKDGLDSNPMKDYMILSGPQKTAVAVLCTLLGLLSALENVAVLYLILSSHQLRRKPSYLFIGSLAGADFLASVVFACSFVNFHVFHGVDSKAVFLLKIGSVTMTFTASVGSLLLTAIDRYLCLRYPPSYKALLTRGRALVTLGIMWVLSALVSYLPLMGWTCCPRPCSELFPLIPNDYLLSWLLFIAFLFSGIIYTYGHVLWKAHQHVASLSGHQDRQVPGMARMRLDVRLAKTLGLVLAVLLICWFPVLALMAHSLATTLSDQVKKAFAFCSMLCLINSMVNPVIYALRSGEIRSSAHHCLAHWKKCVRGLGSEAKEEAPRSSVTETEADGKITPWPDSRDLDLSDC

In the case of `Fc1ccc(Nc2ccc(CN3CCO[C@@H](c4ccccc4)C3)cn2)cc1`, on Cannabinoid receptor 2 [1], the Efficacy stood at 70%. Moreover, the EC50 on Cannabinoid receptor 2 [2] came to 35 nM.
Take `Cc1ccc(Nc2ccc(CN3CCO[C@@H](c4ccccc4)C3)cn2)cc1`: the Efficacy at Cannabinoid receptor 2 [1] is 80%. The EC50 at Cannabinoid receptor 2 [2] was determined as 100 nM. Further, in the assay filed under Homo sapiens, the Ratio EC50 was over 200.
The matching figures for `Clc1ccccc1Nc1ccc(CN2CCO[C@@H](c3ccccc3)C2)cn1`: 80%, 30 nM and 250.
For the molecule `Clc1cccc(Nc2ccc(CN3CCO[C@@H](c4ccccc4)C3)cn2)c1`, the Efficacy on Cannabinoid receptor 2 [1] worked out at 80%. For the same molecule, the EC50 on Cannabinoid receptor 2 [2] was 200 nM. In addition, the Ratio EC50 in the assay filed under Homo sapiens was over 100.
For the molecule `CN(Cc1ccc(-c2ccccc2C(F)(F)F)cc1)CC(O)c1ccccc1` (racemic), the Efficacy on Cannabinoid receptor 2 [1] was 95%. The EC50 at Cannabinoid receptor 2 [2] came to 2 nM. Further, the result at Cannabinoid receptor 2 [3] was Active. In addition, the Ratio EC50 in the assay listed under Homo sapiens was 120.
For `N#Cc1ccccc1-c1ccc(CN2CCO[C@@H](c3ccccc3)C2)cc1`, on Cannabinoid receptor 2 [1], the Efficacy is 56%. Besides, the EC50 on Cannabinoid receptor 2 [2] turned out to be 3 nM. Moreover, the Ratio EC50 in the assay listed under Homo sapiens was 715.
The matching figures for `c1ccc(Nc2ccc(CN3CCO[C@@H](c4ccccc4)C3)cc2)cc1`: 60%, 615 nM and over 30.
For `Clc1cccc(Nc2ccc(CN3CCO[C@@H](c4ccccc4)C3)cn2)c1Cl` the same measures were 70%, 1600 nM and over 10.
Regarding `c1ccc(Oc2ccc(CN3CCO[C@@H](c4ccccc4)C3)cc2)cc1`, the Efficacy at Cannabinoid receptor 2 [1] amounted to 100%. For the same molecule, the EC50 on Cannabinoid receptor 2 [2] worked out at 15000 nM.
Turning to `COc1ccc(Nc2ccc(CN3CCO[C@@H](c4ccccc4)C3)cn2)cc1`, on Cannabinoid receptor 2 [1], the Efficacy worked out at 90%. Moreover, the EC50 on Cannabinoid receptor 2 [2] stood at 65 nM. For the same molecule, the Ratio EC50 in the assay filed under Homo sapiens is over 310.
For `FC(F)(F)c1ccccc1-c1ccc(CN2CCOC(c3ccccc3)C2)cc1` (racemic) the same measures were 50%, 330 nM and over 60.
Consider `FC(F)(F)c1ccccc1-c1ccc(CN2CCO[C@H](c3ccccc3)C2)cc1`, for which, at Cannabinoid receptor 2 [4], the Activity entry is “Inverse agonist”.
Consider `Clc1cccc(-c2ccc(CN3CCO[C@@H](c4ccccc4)C3)cc2)c1Cl`, for which the Efficacy on Cannabinoid receptor 2 [1] was 77%. In addition, the Ki on Cannabinoid receptor 2 [5] was determined as 312 nM; at Cannabinoid receptor 2 [7] it was 104 nM. Besides, the EC50 on Cannabinoid receptor 2 [2] worked out at 6 nM. For the same molecule, the Activity in the assay with Mus musculus [6] amounted to 54%. In the assay filed under Homo sapiens, the Ratio EC50 worked out at 960.
Consider `FC(F)(F)c1ccccc1-c1ccc(CN2CCO[C@@H](c3ccccc3)C2)cc1`, for which the Efficacy on Cannabinoid receptor 2 [1] turned out to be 50%. Moreover, the EC50 on Cannabinoid receptor 2 [2] stood at 40 nM. Besides, in the assay listed under Homo sapiens, the Ratio EC50 was 250.
The matching figures for `Clc1ccc(Nc2ccc(CN3CCO[C@@H](c4ccccc4)C3)cn2)cc1Cl`: 80%, 50 nM and over 400.
As to `Clc1ccc(Nc2ccc(CN3CCO[C@@H](c4ccccc4)C3)cn2)cc1`, the Efficacy on Cannabinoid receptor 2 [1] was 80%. Moreover, the EC50 at Cannabinoid receptor 2 [2] was determined as 30 nM. The Ratio EC50 in the assay filed under Homo sapiens is over 670.
Consider `CC(C)c1ccc(Nc2ccc(CN3CCO[C@@H](c4ccccc4)C3)cn2)cc1`, for which, at Cannabinoid receptor 2 [2], the EC50 is over 20000 nM.
`Clc1ccc(Nc2ccc(CN3CCO[C@@H](c4ccccc4)C3)cn2)c(Cl)c1`: the Efficacy at Cannabinoid receptor 2 [1] amounted to 100%. Moreover, the Ki is over 10000 nM on Cannabinoid receptor 2 [5] and 2650 nM at Cannabinoid receptor 2 [7]. The EC50 on Cannabinoid receptor 2 [2] was 10 nM. For the same molecule, the Activity with Mus musculus [8] is recorded as 85%. For the same molecule, the Ratio EC50 in the assay listed under Homo sapiens is over 2000.
For the molecule `O=C(NCC1CCOCC1)c1cnc(Nc2ccc(Cl)cc2Cl)nc1C(F)(F)F` [GW842166X], on Cannabinoid receptor 2 [1], the Efficacy was 90%. The Ki on Cannabinoid receptor 2 [5] is over 5000 nM; on Cannabinoid receptor 2 [7], over 10000 nM. For the same molecule, the EC50 on Cannabinoid receptor 2 [2] came out at 350 nM. The Ratio EC50 in the assay filed under Homo sapiens is over 60.
Regarding `Clc1ccccc1-c1ccc(CN2CCO[C@@H](c3ccccc3)C2)cc1`, the Efficacy on Cannabinoid receptor 2 [1] amounted to 51%. Also, the 50% effective concentration (EC50) on Cannabinoid receptor 2 [2] came to 25 nM. In addition, the Ratio EC50 in the assay listed under Homo sapiens came to 306.
The matching figures for `c1ccc(Nc2ccc(CN3CCO[C@@H](c4ccccc4)C3)cn2)cc1`: 70%, 140 nM and over 150.
`c1ccc(-c2ccc(Nc3ccc(CN4CCO[C@@H](c5ccccc5)C4)cn3)cc2)cc1`: on Cannabinoid receptor 2 [2], the EC50 was over 20000 nM.
For `Cc1ccc(Cl)c(-c2ccc(CN3CCO[C@@H](c4ccccc4)C3)cc2)c1`, at Cannabinoid receptor 2 [1], the Efficacy came to 73%. For the same molecule, at Cannabinoid receptor 2 [2], the EC50 was determined as 3 nM. Moreover, the Ratio EC50 in the assay listed under Homo sapiens was found to be 781.
For `FC(F)(F)c1ccccc1-c1ccc(CN2CCCC(c3ccccc3)C2)cc1` (racemic) the same measures were 57%, 30 nM and 195.
Regarding `CN(C)c1ccc(Nc2ccc(CN3CCO[C@@H](c4ccccc4)C3)cn2)cc1`, the EC50 on Cannabinoid receptor 2 [2] is over 20000 nM.
